# Only some compounds are listed: those with a hit (about 5.1% of all), similar ones and a draw of the others.
# BAP1 block: human BAP1 deubiquitinase inhibition. recombinant BAP1, Ub-AMC hydrolysis fluorescence kinetic; hits give low values. calls only at 20 µM. Q92560. hit rate 0.48% among 72,000;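 active = activity remaining at or below 50% of control, provided the compound also passes the data quality filters; inactive = the rest, including low values that fail the filters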;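 note: 100% = DMSO wells rate and 0% = substrate alone blank rate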
# Target sequence (Q92560 whole entry, looked up): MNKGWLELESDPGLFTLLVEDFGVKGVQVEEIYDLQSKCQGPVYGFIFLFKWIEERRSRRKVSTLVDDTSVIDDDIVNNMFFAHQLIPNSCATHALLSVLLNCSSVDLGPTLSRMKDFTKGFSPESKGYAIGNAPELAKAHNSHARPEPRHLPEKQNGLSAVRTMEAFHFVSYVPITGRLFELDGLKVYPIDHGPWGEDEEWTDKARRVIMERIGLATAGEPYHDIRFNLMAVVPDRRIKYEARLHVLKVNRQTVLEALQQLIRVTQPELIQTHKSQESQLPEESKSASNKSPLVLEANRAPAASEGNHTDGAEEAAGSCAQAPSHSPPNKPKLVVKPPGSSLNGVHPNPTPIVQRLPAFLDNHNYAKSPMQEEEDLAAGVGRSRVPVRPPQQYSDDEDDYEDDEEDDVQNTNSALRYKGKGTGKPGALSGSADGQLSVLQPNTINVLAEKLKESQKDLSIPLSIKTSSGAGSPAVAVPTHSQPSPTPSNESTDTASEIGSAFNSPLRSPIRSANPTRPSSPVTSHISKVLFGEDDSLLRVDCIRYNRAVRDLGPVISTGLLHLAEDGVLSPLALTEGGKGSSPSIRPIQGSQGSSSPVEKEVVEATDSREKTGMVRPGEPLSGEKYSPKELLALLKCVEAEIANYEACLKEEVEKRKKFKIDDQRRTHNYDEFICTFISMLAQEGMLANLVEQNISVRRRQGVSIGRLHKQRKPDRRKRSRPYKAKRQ
# M1 agonist: agonists of M1 muscarinic receptor; hit rate 3% among 64,000; CHO-M1 cells, Fluo-4 calcium fluorescence, agonist mode; hits give high values; B-score at 10 µM;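 active = fluorescence rise, raw or as B-score row- and column-corrected plate score, outside the 99.7% band of its plate's samples, either direction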
# Ecoli tolC: blocks growth of E. coli BW25113 tolC mutant | OD615 | growth inhibition, % at 10 µM (by protocol) | hit rate 2.2% among 65,000 | AID 573;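 active = growth inhibition at or above a cutoff equal to the mean over every tested compound plus 3 SD, cut at about 60% in these data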;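 note: growth measured after 20 h incubation at 37 °C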
#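 Test system – E. coli BW25113 ΔtolC::kan, tolC deletion mutant strain · Detection – OD at 615 nm · Buffer or medium – LB with kanamycin 50 µg/mL · Times – 20 h compound exposure of bacteria at 37 °C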
# Hsp90 block: displaces geldanamycin probe from tumor Hsp90. hit rate 0.35% among 64,000. inhibition, % at 30 µM. NCI-N417 lysate Hsp90, Cy3B-geldanamycin FP displacement. P07900;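 active = inhibition above 50%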;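 note: 0% = tracer plus lysate wells and 100% = tracer alone without lysate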
# Ecoli WT expand: growth inhibitors of E. coli BW25113 wild type. OD600 absorbance. hit rate 0.15% among 98,000. AID 710. growth inhibition, % at 100 µM;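 active = growth inhibition above about 50% at one test dose, limit read from the data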;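 note: growth measured after 20 h incubation at 37 °C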
# M1 antagonist: blocks the rat M1 muscarinic receptor response to acetylcholine; CHO-M1 cells, Fluo-4 calcium, ACh EC80 antagonist mode; hits give low values; B-score at 10 µM; hit rate 3.4% among 64,000; AID 628;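 active = calcium fluorescence response, raw or row-and-column corrected B-score, differing from the plate sample mean either way at a set confidence level, mostly lower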
# M1 antag conf: M1 muscarinic receptor (rat) antagonism, confirmed; CHO-M1 cells, Fluo-4 calcium, ACh EC80 antagonism; hits give low values; calcium response (max-min fluorescence) at 10 µM; hit rate 43% among 1,700; shares compounds with M1 antagonist; AID 677;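 active = calcium response below the same-plate mean of wells given acetylcholine alone at its 80%-effect dose, minus 3 SD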;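 note: raw fluorescence intensity difference in arbitrary instrument units and not normalized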
# mGluR4 antag: selectivity test for M1 antagonists: human mGluR4 receptor; shares compounds with M1 antagonist; CHO-mGluR4 calcium flux, Fluo-4 fluorescence, glutamate EC80; hits give low values; fluorescence response (max-min) at 10 µM; hit rate 0.9% among 1,700; AID 678;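 active = fluorescence response below the plate's average for near-maximal glutamate wells, less 3 SD of those wells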;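 note: raw unnormalized fluorescence span taken in the window right after glutamate addition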
# The depositor's hits bear a star; i = inactive; . = not tested or not shown.
SMILES,BAP1 block,M1 agonist,Ecoli tolC,Hsp90 block,Ecoli WT expand,M1 antagonist,M1 antag conf,mGluR4 antag
O=C(Nc1c(C(=O)Nc2ccc(Br)cc2)cnn1-c1ccccc1)c1ccccc1Cl,i,.,.,.,.,.,.,.
COc1ccccc1-c1c(C)nn2c(NCCN3CCCC3)cc(C)nc12,i,0.0621,-17.4,-5.3,4.0,-1.85*,460,215
Cc1ccccc1N(CC(=O)NCCc1ccccc1)C(=O)c1ccc(N2CCCC2)nc1,i,-0.946,20.0,-2.3,-8.0,-4.61*,667,241
Cc1ccc2nc(NC3=NCN(Cc4ccc5c(c4)OCO5)CN3)nc(C)c2c1,.,0.0216,-10.5,1.7,.,-4.18*,90.1*,273
Cc1cccc(C2Nc3ccccc3C(=O)N2CCc2ccccc2)n1 (stereo not given),.,-0.643,3.5,-1.7,-2.0,-11.1*,554,212
CC(=O)c1cccc(NC2c3ccccc3C(=O)N2Cc2ccc3c(c2)OCO3)c1 (stereo not given),i,2.64,5.0,0.4,0.0,-3.05*,502,190
Cc1noc(C)c1COC(=O)c1cc(C)n(-c2ccccc2)c1C,i,0.338,93.5*,-0.8,-7.0,-2.69*,531,220
CCCCCn1c(=S)[nH]c2ncccc2c1=O,i,-0.254,-8.8,0.0,-2.0,0.447,.,.
O=P(O)(c1ccccc1)c1nccn1-c1ccccn1,i,.,.,.,.,.,.,.
c1coc(Cn2c(SCc3nc4ccccc4[nH]3)nnc2-c2cccs2)c1,.,0.158,19.0,.,1.0,-2.34*,659,226
O=C(NCCN1CCCC1)c1ccc2c(c1)N(Cc1ccc(F)cc1)C(=O)c1ccccc1S2=O (stereo not given),i,0.0128,3.0,-2.8,1.0,-1.06*,505,244
O=C(Nc1ccc2c(c1)OCCO2)C1CCCN(S(=O)(=O)Cc2ccccc2)C1 (stereo not given),i,-0.513,-1.3,3.5,-6.0,-0.655,.,.
CN(C)CCOC(=O)C(c1ccccc1)c1ccccc1,i,.,.,.,.,.,.,.
Clc1ccc(C2=CSC3=NCCN23)cc1Cl,i,-0.22,3.2,-1.9,28.0,-2.22*,535,241
CCN(CC)CCCNC(=O)c1cc2c(=O)n(C)c3ccccc3c2n1C,i,0.406,-0.6,-2.3,-7.0,-1.81,.,.
Cc1cccn2c(=O)c3cc(C(=O)NC(C)c4ccccc4)c(=N)n(CCCn4ccnc4)c3nc12 (stereo not given),.,-0.665,18.1,-2.5,.,-2.91*,317*,200
COc1ccc(C2CC(=O)C3=C(C2)Nc2ncnn2C3c2ccccc2C)cc1 (stereo not given),i,-0.427,3.6,-3.6,2.0,-0.00328,.,.
Cc1ccc(NC(=O)NC2CCCCC2)cc1Cl,i,-0.672,3.4,-1.7,0.0,-1.15*,524,202
Cc1ccc2c(c1)N(CCC(=O)NC1CC1)C(=O)C(C)O2 (stereo not given),i,0.00411,-17.9,-1.0,-3.0,-3.96*,671,235
O=C(CC(=O)c1ccccc1O)c1ccc(F)cc1,.,.,.,.,8.0,.,.,.
Cc1ccc(N2CC(c3nc4ccccc4n3C)CC2=O)cc1C (stereo not given),i,0.112,19.9,-1.8,5.0,-4.05*,447*,234
O=C(C1CCCN(S(=O)(=O)c2cccc3cccnc23)C1)N1CCN(c2ccccc2F)CC1 (stereo not given),i,3.91,0.5,-5.0,-3.0,-1.35,.,.
O=C(CCn1nc(-c2ccccc2)ccc1=O)N1CCOCC1,i,0.753,-8.7,-3.8,3.0,-1.05,.,.
CCN(CC)C(=O)C1CCCN(C/C=C/c2ccccc2)C1 (stereo not given),i,3.99,-15.2,-2.4,-6.0,-2.74*,566,240
CCN(CC)CCOc1cccc(C(C)C)c1,i,-0.0289,-14.7,-5.5,8.0,-4.53*,294*,213
SMILES,BAP1 block,M1 agonist,Ecoli tolC,Hsp90 block,Ecoli WT expand,M1 antagonist,M1 antag conf,mGluR4 antag
CC(=O)Nc1nc(C(=O)Nc2c(C)n[nH]c2C)cs1,i,0.627,-18.4,-0.3,11.0,-2.87*,575,203
CCOC(=O)c1cc(C)n(CCCN2CCOCC2)c1C,i,-0.197,-14.3,-4.3,9.0,-1.01*,403*,204
COC(=O)c1ccccc1NC(=O)N1CCN(C/C=C/c2ccccc2)CC1,i,0.121,49.4,0.2,3.0,-4.13*,507,238
Brc1ccc(C2=CC(c3cccs3)n3ncnc3N2)cc1 (stereo not given),.,.,.,.,6.0,.,.,.
O=C(Nc1ccc(Br)c(Cl)c1)C1CC1,i,0.697,16.9,-0.1,22.0,-6.24*,626,237
Cn1c(=O)[nH]c(=O)c2c1nc(N1CCCCCC1)n2CCCc1ccccc1,i,.,.,.,.,.,.,.
CCn1c(=O)cc(SCC(=O)N2CCN(C3CCCCC3)CC2)c2ccccc21,i,-1.06,1.1,-1.8,9.0,-5.07*,256*,226
O=C(CCCCCn1c(=S)[nH]c2cc3c(cc2c1=O)OCO3)N1CCN(Cc2ccccc2)CC1,i,-0.049,11.8,-4.0,-11.0,-0.471,.,.
CCCC(=O)Nc1c(C)n[nH]c1C,.,.,.,.,-4.0,.,.,.
COc1ccc(-c2noc(CSc3nc4ccccc4c(=O)n3-c3ccc(C)cc3)n2)cc1,.,.,.,.,-24.0,.,.,.
CCN(CC)CCOc1ncnc2c1oc1ccccc12,.,0.0908,6.2,0.7,9.0,-1.58*,584*,198
CS(=O)(=O)N(CC(=O)Nc1ccc2c(c1)OCO2)Cc1ccc(Cl)cc1,i,0.131,21.2,35.1,1.0,-0.114,.,.
CCOc1ccc(NC2c3ccccc3C(=O)N2Cc2ccc3c(c2)OCO3)cc1 (stereo not given),.,.,.,.,-22.0,.,.,.
Cc1nc(NCc2ccco2)c2c3c(sc2n1)CCC3,i,0.117,24.8,-7.7,5.0,-1.87*,621,268
COc1ccc(C(=O)Nn2c(SCC(=O)NCC3CCCO3)nc3ccccc3c2=O)cc1 (stereo not given),i,-0.793,0.7,-5.1,0.0,-6.92*,575,229

# Screening results as filed in PubChem BioAssay.
